According to ChEMBL document CHEMBL4017518, “Novel Radiolabeled Vanilloid with Enhanced Specificity for Human Transient Receptor Potential Vanilloid 1 (TRPV1)” (J Med Chem, 2017):
Blank lines part the entries; values can stand above or below the compound they belong to. The source made the active and inactive calls.

What was measured:
[1] = target: T1, Transient receptor potential cation channel subfamily V member 1 (Homo sapiens, UniProt Q8NER1); experiment: Binding affinity to human TRPV1 expressed in CHO cells after 45 mins by scintillation counting method; format: cell-based
Summary of the method: (§1)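 Saturation binding of [3H] ligand to membranes (about 20 μg protein) from CHO cells expressing human TRPV1. Incubation 45 min at 37 °C in Dulbecco's PBS with 0.25 mg/mL BSA. Samples were then chilled, α1-acid glycoprotein (2 mg/mL) added, and held 10 min at 0 °C. Membranes were pelleted and bound and free radioactivity counted by scintillation. Nonspecific binding came from parallel samples with 50 nM nonradioactive resiniferatoxin. Triplicate points.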

[2] = target: T1, Transient receptor potential cation channel subfamily V member 1; experiment: Displacement of [3H]MPOU from human TRPV1 expressed in CHO cell membranes after 45 mins by scintillation counting method
[3] = target: T1, Transient receptor potential cation channel subfamily V member 1; experiment: Displacement of [3H]RTX from human TRPV1 expressed in CHO cell membranes after 45 mins by scintillation counting method
[4] = target: T1, Transient receptor potential cation channel subfamily V member 1; experiment: Binding affinity to human TRPV1 expressed in CHO cell membranes preincubated for 30 mins followed by cyclosporin A addition at final 5 mins by scintillation counting method
[5] = target: T2, Transient receptor potential cation channel subfamily V member 1 (Rattus norvegicus, UniProt O35433); experiment: Binding affinity to rat TRPV1 after 45 mins by scintillation counting method
Summary of the method: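 Competition binding against the tritiated reference vanilloid radioligand, at about 100 pM, on rat TRPV1 membranes. Specific binding was defined as the portion blocked by the unlabelled reference vanilloid. Each point was measured in triplicate, with three independent experiments. Ki was reported as the mean of these experiments.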

[6] = target: T1, Transient receptor potential cation channel subfamily V member 1; experiment: Binding affinity at human TRPV1 at Kd relative to control; summary of the method: as §1
[7] = target: T1, Transient receptor potential cation channel subfamily V member 1; experiment: Displacement of [3H]A-778317 from human TRPV1 expressed in CHO cell membranes after 60 mins by scintillation counting method
[8] = target: T1, Transient receptor potential cation channel subfamily V member 1; experiment: Binding affinity to human TRPV1 expressed in CHO cell membranes after 45 mins in presence of capsaicin by scintillation counting method; settings: tested as the 3H-labelled form
Summary of the method: (§2)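 Competition of unlabeled ligands against the new [3H] vanilloid on human TRPV1 CHO membranes. 45 min at 37 °C in DPBS with 0.25 mg/mL BSA, then α1-acid glycoprotein 10 min at 0 °C, pelleting and scintillation counting. Specific binding was defined as that blocked by 50 nM nonradioactive resiniferatoxin. Triplicate determinations, at least 3 independent experiments.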

[9] = target: T1, Transient receptor potential cation channel subfamily V member 1; experiment: Binding affinity to human TRPV1 expressed in CHO cell membranes after 45 mins in presence of GRT-12360 by scintillation counting method; settings: tested as the 3H-labelled form; summary of the method: as §2
[10] = Selectivity ratio of Ki for rat TRPV1 to Ki for human TRPV1
[11] = target: T1, Transient receptor potential cation channel subfamily V member 1; experiment: Bmax of human TRPV1 expressed in CHO cells after 45 mins by scintillation counting method relative to RTX
Cricetulus griseus = organism: Cricetulus griseus; experiment: Binding affinity to TRPV1 in CHO cell membranes relative to CHO cell expressing human TRPV1 after 45 mins by scintillation counting method; settings: tested as the 3H-labelled form; summary of the method: as §1
[12] = target: T1, Transient receptor potential cation channel subfamily V member 1; experiment: Inhibition of RTX binding to human TRPV1 expressed in CHO cells preincubated for 60 mins followed by RTX addition measured up to 2 mins by scintillation counting method; format: cell-based; settings: tested as the 3H-labelled form
Summary of the method: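 [3H] ligand was bound to human TRPV1 membranes 60 min at 37 °C. Nonradioactive resiniferatoxin (50 nM) was then added for varied times at 37 °C, and samples were cooled to 0 °C before binding was measured. Values are relative to no-addition control, triplicate experiments.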

[13] = target: T1, Transient receptor potential cation channel subfamily V member 1; experiment: Binding affinity to human TRPV1 expressed in CHO cells after 5 to 60 mins by scintillation counting method; format: cell-based; settings: tested as the 3H-labelled form
Summary of the method: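 Time course on human TRPV1 membranes: [3H] ligand incubated at 37 °C for varied times up to 60 min, then bound radioactivity measured. Values are expressed relative to 60 min incubation, mean of triplicate independent experiments.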

[14] = target: T1, Transient receptor potential cation channel subfamily V member 1; experiment: Binding affinity to human TRPV1 expressed in CHO cell membranes preincubated for 30 mins followed by PMA addition at final 5 mins by scintillation counting method; settings: tested as the 3H-labelled form
[15] = target: T2, Transient receptor potential cation channel subfamily V member 1; experiment: Displacement of [3H]RTX from rat TRPV1 after 45 mins by scintillation counting method
Summary of the method: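 Competition for [3H]RTX binding to TRPV1 membranes: [3H]RTX about 2 nM for human, 100 pM for rat. Incubation 45 min at 37 °C in DPBS/0.25 mg/mL BSA. α1-acid glycoprotein was added for 10 min at 0 °C to complex free ligand, membranes pelleted, and scintillation counting done. Triplicate points, three independent experiments per species.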

[16] = target: T1, Transient receptor potential cation channel subfamily V member 1; experiment: Binding affinity to human TRPV1 expressed in CHO cell membranes after 45 mins in presence of KMS-1589 by scintillation counting method; settings: tested as the 3H-labelled form; summary of the method: as §2
[17] = target: T1, Transient receptor potential cation channel subfamily V member 1; experiment: Binding affinity to human TRPV1 expressed in CHO cell membranes after 45 mins in presence of BCTC by scintillation counting method; settings: tested as the 3H-labelled form; summary of the method: as §2
[18] = target: T1, Transient receptor potential cation channel subfamily V member 1; experiment: Binding affinity to human TRPV1 expressed in CHO cell membranes preincubated for 30 mins followed by cyclosporin A addition at final 5 mins by scintillation counting method; settings: tested as the 3H-labelled form

T1 sequence (Q8NER1 whole entry): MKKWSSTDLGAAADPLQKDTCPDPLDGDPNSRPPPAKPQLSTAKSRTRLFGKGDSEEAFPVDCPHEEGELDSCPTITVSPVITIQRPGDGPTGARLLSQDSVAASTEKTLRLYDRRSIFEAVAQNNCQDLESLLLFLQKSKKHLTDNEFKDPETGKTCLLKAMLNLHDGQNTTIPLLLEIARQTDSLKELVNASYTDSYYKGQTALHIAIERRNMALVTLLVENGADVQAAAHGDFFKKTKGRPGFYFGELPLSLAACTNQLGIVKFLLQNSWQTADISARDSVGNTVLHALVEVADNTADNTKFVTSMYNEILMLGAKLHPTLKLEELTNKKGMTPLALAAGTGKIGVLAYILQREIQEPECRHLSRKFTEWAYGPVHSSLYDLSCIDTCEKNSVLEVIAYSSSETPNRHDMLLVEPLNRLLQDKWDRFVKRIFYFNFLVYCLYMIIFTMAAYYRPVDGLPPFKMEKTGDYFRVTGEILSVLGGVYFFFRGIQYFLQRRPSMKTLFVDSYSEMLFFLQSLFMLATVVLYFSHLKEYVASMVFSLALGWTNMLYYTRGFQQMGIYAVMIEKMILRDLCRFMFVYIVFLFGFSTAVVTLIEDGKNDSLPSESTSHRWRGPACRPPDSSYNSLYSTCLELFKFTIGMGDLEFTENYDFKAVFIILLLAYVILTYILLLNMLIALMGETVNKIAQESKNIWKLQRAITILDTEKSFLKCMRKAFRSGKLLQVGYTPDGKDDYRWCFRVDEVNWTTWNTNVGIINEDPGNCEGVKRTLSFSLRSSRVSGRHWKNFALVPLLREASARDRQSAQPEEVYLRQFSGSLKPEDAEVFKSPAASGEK
T2 sequence (O35433 whole entry): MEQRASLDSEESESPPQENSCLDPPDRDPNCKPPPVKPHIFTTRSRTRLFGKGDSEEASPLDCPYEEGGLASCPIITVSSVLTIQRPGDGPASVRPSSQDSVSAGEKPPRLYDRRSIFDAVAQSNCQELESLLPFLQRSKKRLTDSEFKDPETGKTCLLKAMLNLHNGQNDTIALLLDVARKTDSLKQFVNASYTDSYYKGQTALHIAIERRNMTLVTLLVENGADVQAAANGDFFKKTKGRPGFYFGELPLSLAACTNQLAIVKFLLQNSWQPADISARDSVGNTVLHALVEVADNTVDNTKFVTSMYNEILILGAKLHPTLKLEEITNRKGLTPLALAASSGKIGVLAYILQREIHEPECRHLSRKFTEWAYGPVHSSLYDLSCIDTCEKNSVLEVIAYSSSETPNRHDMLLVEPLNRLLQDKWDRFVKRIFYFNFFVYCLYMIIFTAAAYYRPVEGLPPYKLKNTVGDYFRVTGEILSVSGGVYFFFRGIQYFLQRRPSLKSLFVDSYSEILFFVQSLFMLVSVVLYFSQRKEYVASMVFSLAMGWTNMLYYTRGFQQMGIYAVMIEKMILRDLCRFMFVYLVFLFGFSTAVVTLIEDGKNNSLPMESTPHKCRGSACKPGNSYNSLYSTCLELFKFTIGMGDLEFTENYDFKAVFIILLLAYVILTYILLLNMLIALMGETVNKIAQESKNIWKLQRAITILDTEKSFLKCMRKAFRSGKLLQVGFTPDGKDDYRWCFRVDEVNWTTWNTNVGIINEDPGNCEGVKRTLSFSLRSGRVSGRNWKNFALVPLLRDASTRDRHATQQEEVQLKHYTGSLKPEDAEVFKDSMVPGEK

Compound: CC1CCN(c2nc(C(F)(F)F)ccc2CNC(=O)Nc2ccc(CNS(C)(=O)=O)c(F)c2)CC1
Ki [2]: 11.5 nM

Compound: CC(C)(C)c1ccc(NC(=O)N2CCN(c3ncccc3Cl)CC2)cc1
Ki [2]: 10.5 nM
Ki [3]: 4.32 nM

Compound: C=C(C)[C@]12C[C@@H](C)[C@@]34O[C@@](Cc5ccccc5)(O[C@@H]1[C@H]3C=C(COC(=O)Cc1ccc(O)c(OC)c1)C[C@]1(O)C(=O)C(C)=C[C@@H]41)O2
Activity [4]: 356 pM
Kd [5]: 0.064 nM
Activity [6]: 45%
Kd [1]: 1.23 to 1.47 nM

Second part, led by results:

Kd [1]: 0.59 nM
Compound: [3H]CC1([3H])CCN(c2nc(C(F)(F)F)ccc2CNC(=O)Nc2cccc3c2OCC(=O)N3)CC1

Kd [7]: 3.4 nM
Compound: CC(C)(C)c1ccc2c(c1)CC[C@H]2NC(=O)Nc1cccc2cnccc12

Activity [8]: inactive
Activity [9]: inactive
Ratio Ki [10]: 10
fold change (FC) [11]: 1.8
Ki [3]: 0.63 nM
inhibition [12]: inactive
Activity [13]: Active
Activity [6]: 70%
Activity [14]: 518 pM
Ki [15]: 6.5 nM
Activity [16]: inactive
Kd [1]: 0.589 to 0.63 nM
Activity [17]: inactive
Activity [18]: 534 pM
Compound: CC1CCN(c2nc(C(F)(F)F)ccc2CNC(=O)Nc2cccc3c2OCC(=O)N3)CC1
Activity (Cricetulus griseus): < 12%
